# The source made the active and inactive calls. The calls are words filed in the database; no cut-off is given here.
# Legend:
# [1] = Tmax in Enterococcus faecalis infected Wistar rat at single administration of 2 to 3 g, po; type: ADME, organism-based; conditions: in vivo
# Outline: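 Female Wistar rats (180-200 g) with catheter-induced sterile aortic vegetations; 24 h after catheterization, drug delivered by pump at changing flow rates to mimic human serum kinetics of a single 2-3 g oral dose. Serum levels in groups of 3-5 rats by agar diffusion bioassay (Bacillus subtilis ATCC 6633 indicator; detection limit 0.39 mg/liter); means ± SD.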
# Enterococcus faecalis [2] = assay: Antibacterial activity against vancomycin-susceptible Enterococcus faecalis 309 challenged with 10 times ID90 bacterial size inoculum in Wistar rat assessed as infection at single administration of 2 to 3 g, po
# Enterococcus faecalis [3] = assay: Antibacterial activity against vancomycin-susceptible Enterococcus faecalis JH2-2 after 24 hrs by broth macrodilution method; type: functional
# Enterococcus faecalis [4] = assay: Antibacterial activity against vancomycin-resistant Enterococcus faecalis UCN41 challenged with ID90 bacterial size inoculum in Wistar rat assessed as infection at single administration of 2 to 3 g, po; type: functional, organism-based
# Outline: (§1)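 Female Wistar rats (180 to 200 g) with catheter-induced sterile aortic vegetations; 24 h after catheterization, groups of 10 received prophylaxis by pump at changing flow rates mimicking human serum kinetics; controls got i.v. saline. I.v. challenge at peak serum drug level with ID90 or 10 times ID90. Vegetations cultured 72 h after prophylaxis ended; sterile if no growth, detection limit ≥2 log10 CFU/g.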
# Enterococcus faecalis [5] = assay: Antibacterial activity against vancomycin-resistant Enterococcus faecalis UCN41 challenged with 10 times ID90 bacterial size inoculum in Wistar rat assessed as infection at single administration of 600 mg, po; type: functional, organism-based; outline: as §1
# Enterococcus faecalis [6] = assay: Antibacterial activity against vancomycin-susceptible Enterococcus faecalis 1209 challenged with 10 times ID90 bacterial size inoculum in Wistar rat assessed as infection at single administration of 2 to 3 g, po
# [7] = Cmax in Enterococcus faecalis infected Wistar rat at single administration of 2 to 3 g, po; type: ADME, organism-based; conditions: in vivo
# Outline: (§2)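 Catheterized female Wistar rats received pump-controlled i.v. infusion at changing flow rates simulating human serum kinetics of the oral regimen. Serum drug levels were measured by agar diffusion bioassay in groups of 3–5 animals. Indicator organisms were B. subtilis ATCC 6633 for amoxicillin (detection limit 0.39 mg/liter) and S. aureus ATCC 29213 for linezolid (detection limit 3.12 mg/liter). Values are means ± SD.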
# Rattus norvegicus [8] = assay: T>MIC in Enterococcus faecalis infected Wistar rat at single administration of 2 to 3 g, po; type: ADME, organism-based; conditions: in vivo; outline: as §2
# Enterococcus faecalis [9] = assay: Antibacterial activity against vancomycin-susceptible Enterococcus faecalis 309 after 24 hrs by broth macrodilution method; type: functional
# Enterococcus faecalis [10] = assay: Antibacterial activity against vancomycin-susceptible Enterococcus faecalis 1209 after 24 hrs by broth macrodilution method; type: functional
# Enterococcus faecalis [11] = assay: Antibacterial activity against vancomycin-susceptible Enterococcus faecalis 309 challenged with ID90 bacterial size inoculum in Wistar rat assessed as infection at single administration of 2 to 3 g, po; type: functional, organism-based
# Outline: (§3)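 Female Wistar rats (180–200 g) with catheter-induced sterile aortic vegetations. 24 h after catheterization, drug is delivered i.v. by pump at changing flow rates to mimic human serum kinetics of a single 2–3 g oral dose. Rats are challenged i.v. with the ID90 at peak serum concentration. Vegetations are cultured 72 h after prophylaxis ends; sterile = no growth (detection ≥2 log10 CFU/g).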
# Enterococcus faecalis [12] = assay: Antibacterial activity against vancomycin-susceptible Enterococcus faecalis JH2-2 challenged with ID90 bacterial size inoculum in Wistar rat assessed as infection at single administration of 2 to 3 g, po; type: functional, organism-based; outline: as §3
# Enterococcus faecalis [13] = assay: Antibacterial activity against vancomycin-resistant Enterococcus faecalis UCN41 after 24 hrs by broth macrodilution method; type: functional
# Rattus norvegicus [14] = assay: T>MIC in Enterococcus faecalis infected Wistar rat at 600 mg, po four consecutive administration every 12 hrs; type: ADME, organism-based; conditions: in vivo; outline: as §2
# [15] = Cmax in Enterococcus faecalis infected Wistar rat at single administration of 600 mg, po; type: ADME, organism-based; parameters: dose 600 mg, route oral; conditions: in vivo; outline: as §2
# [16] = Tmax in Enterococcus faecalis infected Wistar rat at 600 mg, po two consecutive administration every 12 hrs; type: ADME, organism-based; conditions: in vivo
# Outline: (§4)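 Female Wistar rats (180–200 g) with sterile aortic vegetations from a carotid catheter received drug 24 h later by pump at changing flow rates, mimicking human serum kinetics of 600 mg oral doses every 12 h. Serum levels were measured in groups of three to five rats by agar diffusion bioassay (S. aureus ATCC 29213 indicator; detection limit 3.12 mg/liter).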
# [17] = Cmax in Enterococcus faecalis infected Wistar rat at 600 mg, po two consecutive administration every 12 hrs; type: ADME, organism-based; parameters: dose 600 mg, route oral; conditions: in vivo; outline: as §2
# [18] = Tmax in Enterococcus faecalis infected Wistar rat at single administration of 600 mg, po; type: ADME, organism-based; conditions: in vivo; outline: as §4
# Rattus norvegicus [19] = assay: T>MIC in Enterococcus faecalis infected Wistar rat at 600 mg, po two consecutive administration every 12 hrs; type: ADME, organism-based; conditions: in vivo; outline: as §2
# [20] = Cmax in Enterococcus faecalis infected Wistar rat at 600 mg, po four consecutive administration every 12 hrs; type: ADME, organism-based; parameters: dose 600 mg, route oral; conditions: in vivo; outline: as §2
# Rattus norvegicus [21] = assay: T>MIC in Enterococcus faecalis infected Wistar rat at single administration of 600 mg, po; type: ADME, organism-based; conditions: in vivo; outline: as §2
# [22] = Tmax in Enterococcus faecalis infected Wistar rat at 600 mg, po four consecutive administration every 12 hrs; type: ADME, organism-based; conditions: in vivo; outline: as §4
# Enterococcus faecalis [23] = assay: Antibacterial activity against vancomycin-susceptible Enterococcus faecalis JH2-2 challenged with ID90 bacterial size inoculum in Wistar rat assessed as infection at single administration 1 g, iv; type: functional, organism-based; outline: as §1
# Rattus norvegicus [24] = assay: T>MIC in Enterococcus faecalis infected Wistar rat at single administration of 1 g, iv; type: ADME, organism-based; conditions: in vivo
# Outline: (§5)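 Serum drug levels in rats receiving human-kinetics simulation by pump, measured in groups of three to five animals by agar diffusion bioassay with Bacillus subtilis ATCC 6633 as indicator; detection limit 1.76 mg/liter; linear standard curves. Values as means ± SD.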
# Enterococcus faecalis [25] = assay: Antibacterial activity against vancomycin-resistant Enterococcus faecalis UCN41 challenged with ID90 bacterial size inoculum in Wistar rat assessed as infection at single administration of 1 g, iv; type: functional, organism-based; outline: as §1
# [26] = Tmax in Enterococcus faecalis infected Wistar rat at single administration of 1 g, iv; type: ADME, organism-based; conditions: in vivo; outline: as §5
# [27] = Cmax in Enterococcus faecalis infected Wistar rat at single administration of 1 g, iv; type: ADME, organism-based; parameters: dose 1 g, route intravenous; conditions: in vivo; outline: as §5
# [28] = Enterococcus faecalis, 309, 24 h
# [29] = Enterococcus faecalis, 1209, 24 h
compound,measurement,setting,value
CC1(C)S[C@@H]2[C@H](NC(=O)[C@H](N)c3ccc(O)cc3)C(=O)N2[C@H]1C(=O)O [AMOXICILLIN],Tmax,[1],2 h
same,Activity,Enterococcus faecalis [2],Active
same,MIC,"Enterococcus faecalis [3]; JH2-2, 24 h",0.25 µg/mL
same,Activity,Enterococcus faecalis [4],Active
same,Activity,Enterococcus faecalis [5],Active
same,Activity,Enterococcus faecalis [6],Active
same,Cmax,[7],29400 ng/mL
same,T>MIC,Rattus norvegicus [8],12 h
same,MIC,Enterococcus faecalis [9]; [28],0.5 µg/mL
same,MIC,Enterococcus faecalis [10]; [29],1 µg/mL
same,Activity,Enterococcus faecalis [11],Active
same,Activity,Enterococcus faecalis [12],Active
same,MIC,"Enterococcus faecalis [13]; UCN41, 24 h",0.25 µg/mL
CC(=O)NC[C@H]1CN(c2ccc(N3CCOCC3)c(F)c2)C(=O)O1 [LINEZOLID],T>MIC,Rattus norvegicus [14],48 h
same,Activity,Enterococcus faecalis [5],inactive
same,Cmax,[15],17500 ng/mL
same,Tmax,[16],1 h
same,Cmax,[17],18600 ng/mL
same,Tmax,[18],1 h
same,T>MIC,Rattus norvegicus [19],24 h
same,Cmax,[20],19300 ng/mL
same,T>MIC,Rattus norvegicus [21],12 h
same,Tmax,[22],1 h
CN[C@H](CC(C)C)C(=O)N[C@H]1C(=O)N[C@@H](CC(N)=O)C(=O)N[C@H]2C(=O)N[C@H]3C(=O)N[C@H](C(=O)N[C@H](C(=O)O)c4cc(O)cc(O)c4-c4cc3ccc4O)[C@H](O)c3ccc(c(Cl)c3)Oc3cc2cc(c3O[C@@H]2O[C@H](CO)[C@@H](O)[C@H](O)[C@H]2O[C@H]2C[C@](C)(N)[C@H](O)[C@H](C)O2)Oc2ccc(cc2Cl)[C@H]1O [VANCOMYCIN],MIC,"Enterococcus faecalis [3]; JH2-2, 24 h",1 µg/mL
same,Activity,Enterococcus faecalis [23],Active
same,T>MIC,Rattus norvegicus [24],12 h
same,MIC,Enterococcus faecalis [9]; [28],4 µg/mL
same,MIC,Enterococcus faecalis [10]; [29],4 µg/mL
same,Activity,Enterococcus faecalis [25],inactive
same,Tmax,[26],30 min
same,MIC,"Enterococcus faecalis [13]; UCN41, 24 h",> 256 µg/mL
same,Cmax,[27],37800 ng/mL
GENTAMICIN,MIC,Enterococcus faecalis [3],2 µg/mL
same,MIC,Enterococcus faecalis [9],64 µg/mL
same,MIC,Enterococcus faecalis [10],16 µg/mL
same,MIC,Enterococcus faecalis [13],1 µg/mL

# — ChEMBL document CHEMBL1145514, “Single-dose oral amoxicillin or linezolid for prophylaxis of experimental endocarditis due to vancomycin-susceptible and vancomycin-resistant Enterococcus faecalis” (Antimicrob Agents Chemother, 2007)
